Data from ChEMBL document CHEMBL1136442, “New anti-malarial peroxides with in vivo potency derived from spongean metabolites” (Bioorg Med Chem Lett, 2003).

Columns and labels:
[1] = tested on: Mus musculus; assay: In vivo anti-malarial activity against Plasmodium berghei
[2] = tested on: KB 3-1; assay: In vitro antimalarial activity against KB 3-1; assay type: functional, cell-based; details: Homo sapiens
In short: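 Cytotoxicity was measured by colorimetric MTT assay, with mitomycin C as positive control.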

[3] = tested on: Mus musculus; assay: Survival days of the treated animal to that of control animal at a dose of 10 mg/kg; assay type: functional
[4] = Selectivity index was determined; assay type: functional
[5] = tested on: Plasmodium falciparum; assay: In vitro anti-malarial activity against Plasmodium falciparum; assay type: functional, organism-based
In short: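 FCR3 strain (cycloguanil-resistant, Gambia) was sorbitol-synchronized and plated at ring stage (0.55% parasitemia, 2% hematocrit). Compound was added from DMSO stock diluted in complete medium (1% DMSO final). After 48 h at 37 °C, proliferation was scored on Giemsa smears, 10,000 erythrocytes per film, in triplicate. Quinine was the reference.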

[6] = species on record: Mus musculus; assay: In vitro anti-malarial activity in mice (Mus musculus) serum after 24 hr; assay type: functional, organism-based

Compound	ED50 [1] [mg/kg]	IC50 [2] [nM]	T/C [3]	Selectivity index [4]	IC50 [5] [nM]	IC50 [6] [nM]
C[C@@H]1CC[C@H]2[C@@H](C)C(=O)O[C@@H]3O[C@@]4(C)CC[C@@H]1[C@]32OO4 [ARTEMISININ]	5	–	–	–	–	–
CCCCCC1(OC)CCC(CC(=O)NC)OO1 (centres undefined)	–	5200	118	10	520	–
CCCCCC1(OC)CCC(CC(=O)N(CC)CC)OO1 (centres undefined)	20	13000	118	27	490	–
CCCCCC1(OC)CCC(CC(=O)NCCC)OO1 (centres undefined)	9.3	12000	138	39	310	–
CCCCCC1(OC)CCC(CC(=O)NCC)OO1 (centres undefined)	11	14000	125	25	540	–
CCCCCC1(OC)CCC(CC(=O)OC)OO1 (centres undefined)	> 30	–	81	360	–	–
CCCCCC1(OC)CCC(CC(=O)O)OO1 (centres undefined)	–	–	–	–	–	> 1200
CCCCCC1(OC)CCC(CC(=O)N(C)C)OO1 (centres undefined)	13	4000	95	13	310	–
